Results taken from ChEMBL document CHEMBL1141803, “Floratheasaponins A-C, acylated oleanane-type triterpene oligoglycosides with anti-hyperlipidemic activities from flowers of the tea plant (Camellia sinensis)” (2005).

How the values were obtained:
Type in all cases: functional
Mus musculus [1] = experiment: Antihyperlipidemic activity in olive oil-treated ddY mouse assessed as serum triglyceride level at 100 mg/kg, po after 2 hrs
Summary of the method: (§1)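 Male ddY mice (25-30 g) kept at 23 ± 2 °C on standard chow, fasted 24-26 h with free access to water, conscious. Test sample given orally; olive oil (5 mL/kg, p.o.) given 30 min later. Blood drawn from the infraorbital venous plexus 2, 4 and 6 h after olive oil. Serum TG measured enzymatically (triglyceride E test). Means ± SEM, n = 5-12 per group.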

Mus musculus [2] = experiment: Antihyperlipidemic activity in olive oil-treated ddY mouse assessed as serum triglyceride level at 50 mg/kg, po after 2 hrs; summary of the method: as §1
Mus musculus [3] = experiment: Antihyperlipidemic activity in olive oil-treated ddY mouse assessed as serum triglyceride level at 100 mg/kg, po after 6 hrs; summary of the method: as §1
Mus musculus [4] = experiment: Antihyperlipidemic activity in olive oil-treated ddY mouse assessed as serum triglyceride level at 50 mg/kg, po after 4 hrs; summary of the method: as §1
Mus musculus [5] = experiment: Antihyperlipidemic activity in olive oil-treated ddY mouse assessed as serum triglyceride level at 50 mg/kg, po after 6 hrs; summary of the method: as §1
Mus musculus [6] = experiment: Antihyperlipidemic activity in olive oil-treated ddY mouse assessed as serum triglyceride level at 25 mg/kg, po after 4 hrs; summary of the method: as §1
Mus musculus [7] = experiment: Antihyperlipidemic activity in olive oil-treated ddY mouse assessed as serum triglyceride level at 25 mg/kg, po after 2 hrs; summary of the method: as §1
Mus musculus [8] = experiment: Antihyperlipidemic activity in olive oil-treated ddY mouse assessed as serum triglyceride level at 25 mg/kg, po after 6 hrs; summary of the method: as §1
Mus musculus [9] = experiment: Antihyperlipidemic activity in olive oil-treated ddY mouse assessed as serum triglyceride level at 100 mg/kg, po after 4 hrs; summary of the method: as §1
Mus musculus [10] = experiment: Antihyperlipidemic activity in olive oil-treated ddY mouse assessed as serum triglyceride level at 6.25 mg/kg, po after 2 hrs; summary of the method: as §1
Mus musculus [11] = experiment: Antihyperlipidemic activity in olive oil-treated ddY mouse assessed as serum triglyceride level at 6.25 mg/kg, po after 6 hrs; summary of the method: as §1
Mus musculus [12] = experiment: Antihyperlipidemic activity in olive oil-treated ddY mouse assessed as serum triglyceride level at 12.5 mg/kg, po after 4 hrs; summary of the method: as §1
Mus musculus [13] = experiment: Antihyperlipidemic activity in olive oil-treated ddY mouse assessed as serum triglyceride level at 12.5 mg/kg, po after 2 hrs; summary of the method: as §1
Mus musculus [14] = experiment: Antihyperlipidemic activity in olive oil-treated ddY mouse assessed as serum triglyceride level at 12.5 mg/kg, po after 6 hrs; summary of the method: as §1
Mus musculus [15] = experiment: Antihyperlipidemic activity in olive oil-treated ddY mouse assessed as serum triglyceride level at 6.25 mg/kg, po after 4 hrs; summary of the method: as §1
Mus musculus [16] = experiment: Antihyperlipidemic activity in olive oil-treated ddY mouse assessed as serum triglyceride level at 500 mg/kg, po after 4 hrs; summary of the method: as §1
Mus musculus [17] = experiment: Antihyperlipidemic activity in olive oil-treated ddY mouse assessed as serum triglyceride level at 500 mg/kg, po after 2 hrs; summary of the method: as §1
Mus musculus [18] = experiment: Antihyperlipidemic activity in olive oil-treated ddY mouse assessed as serum triglyceride level at 125 mg/kg, po after 2 hrs; summary of the method: as §1
Mus musculus [19] = experiment: Antihyperlipidemic activity in olive oil-treated ddY mouse assessed as serum triglyceride level at 250 mg/kg, po after 4 hrs; summary of the method: as §1
Mus musculus [20] = experiment: Antihyperlipidemic activity in olive oil-treated ddY mouse assessed as serum triglyceride level at 500 mg/kg, po after 6 hrs; summary of the method: as §1
Mus musculus [21] = experiment: Antihyperlipidemic activity in olive oil-treated ddY mouse assessed as serum triglyceride level at 250 mg/kg, po after 6 hrs; summary of the method: as §1
Mus musculus [22] = experiment: Antihyperlipidemic activity in olive oil-treated ddY mouse assessed as serum triglyceride level at 250 mg/kg, po after 2 hrs; summary of the method: as §1
Mus musculus [23] = experiment: Antihyperlipidemic activity in olive oil-treated ddY mouse assessed as serum triglyceride level at 125 mg/kg, po after 4 hrs; summary of the method: as §1
Mus musculus [24] = experiment: Antihyperlipidemic activity in olive oil-treated ddY mouse assessed as serum triglyceride level at 125 mg/kg, po after 6 hrs; summary of the method: as §1

**Q.** With C/C=C\C(=O)O[C@H]1[C@H](OC(C)=O)[C@]2(CO)[C@H](O)C[C@]3(C)C(=CC[C@@H]4[C@@]5(C)CC[C@H](O[C@@H]6O[C@H](C(=O)O)[C@@H](O)[C@H](O[C@@H]7OC[C@H](O)[C@H](O)[C@H]7O[C@@H]7OC[C@@H](O)[C@H](O)[C@H]7O)[C@H]6O[C@@H]6O[C@H](CO)[C@H](O)[C@H](O)[C@H]6O)[C@@](C)(C=O)C5CC[C@]43C)[C@@H]2CC1(C)C (stereo partly drawn) [THEASAPONIN E1] as the compound, how does the Activity (Mus musculus [1]) read?
**A.** 342.3 mg/dL

**Q.** What about the Activity (Mus musculus [2]) of the same compound?
**A.** 373.9 mg/dL

**Q.** And the Activity (Mus musculus [3])?
**A.** 294.9 mg/dL

**Q.** What about the Activity (Mus musculus [4]) of the same compound?
**A.** 312.2 mg/dL

**Q.** And the Activity (Mus musculus [5])?
**A.** 267.2 mg/dL

**Q.** What about the Activity (Mus musculus [6]) of the same compound?
**A.** 430.7 mg/dL

**Q.** And the Activity (Mus musculus [7])?
**A.** 578.5 mg/dL

**Q.** What about the Activity (Mus musculus [8]) of the same compound?
**A.** 233.9 mg/dL

**Q.** And the Activity (Mus musculus [9])?
**A.** 389.5 mg/dL

**Q.** C/C=C\C(=O)O[C@H]1[C@H](OC(C)=O)[C@]2(CO)[C@H](O)C[C@]3(C)C(=CC[C@@H]4[C@@]5(C)CC[C@H](O[C@@H]6O[C@H](C(=O)O)[C@@H](O)[C@H](O[C@@H]7OC[C@H](O)[C@H](O)[C@H]7O[C@@H]7OC[C@@H](O)[C@H](O)[C@H]7O)[C@H]6O[C@@H]6O[C@H](CO)[C@H](O)[C@H](O)[C@H]6O)C(C)(C)C5CC[C@]43C)[C@@H]2CC1(C)C (stereo partly drawn) [FLORATHEASAPONIN A] was tested. Which Activity (Mus musculus [1]) did it give?
**A.** 158.3 mg/dL

**Q.** What about the Activity (Mus musculus [2]) of the same compound?
**A.** 387.4 mg/dL

**Q.** And the Activity (Mus musculus [3])?
**A.** 322.3 mg/dL

**Q.** What about the Activity (Mus musculus [4]) of the same compound?
**A.** 392.9 mg/dL

**Q.** And the Activity (Mus musculus [5])?
**A.** 256.8 mg/dL

**Q.** And the Activity (Mus musculus [6])?
**A.** 251.8 mg/dL

**Q.** And the Activity (Mus musculus [7])?
**A.** 411 mg/dL

**Q.** What about the Activity (Mus musculus [8]) of the same compound?
**A.** 135.7 mg/dL

**Q.** What about the Activity (Mus musculus [9]) of the same compound?
**A.** 242 mg/dL

**Q.** CCCCCCCCCCC[C@@H](C[C@@H]1OC(=O)[C@H]1CCCCCC)OC(=O)[C@H](CC(C)C)NC=O [ORLISTAT] was tested. Which Activity (Mus musculus [10]) did it give?
**A.** 266.4 mg/dL

**Q.** What about the Activity (Mus musculus [11]) of the same compound?
**A.** 155.6 mg/dL

**Q.** And the Activity (Mus musculus [12])?
**A.** 176 mg/dL

**Q.** What about the Activity (Mus musculus [13]) of the same compound?
**A.** 187.9 mg/dL

**Q.** What about the Activity (Mus musculus [14]) of the same compound?
**A.** 189.7 mg/dL

**Q.** What about the Activity (Mus musculus [15]) of the same compound?
**A.** 179.3 mg/dL

**Q.** And the Activity (Mus musculus [6])?
**A.** 132.2 mg/dL

**Q.** What about the Activity (Mus musculus [7]) of the same compound?
**A.** 158.9 mg/dL

**Q.** What about the Activity (Mus musculus [8]) of the same compound?
**A.** 140.1 mg/dL

**Q.** CC1(C)C[C@H]2C3=CC[C@@H]4[C@@]5(C)CC[C@H](O[C@@H]6O[C@H](C(=O)O)[C@@H](O)[C@H](O[C@@H]7OC[C@H](O)[C@H](O)[C@H]7O[C@@H]7OC[C@@H](O)[C@H](O)[C@H]7O)[C@H]6O[C@@H]6O[C@H](CO)[C@H](O)[C@H](O)[C@H]6O)[C@@](C)(C=O)C5CC[C@@]4(C)[C@]3(C)C[C@@H](O)[C@@]2(CO)[C@@H](O)[C@@H]1O (stereo partly drawn) was tested. Which Activity (Mus musculus [1]) did it give?
**A.** 440.8 mg/dL

**Q.** What about the Activity (Mus musculus [2]) of the same compound?
**A.** 468.7 mg/dL

**Q.** What about the Activity (Mus musculus [3]) of the same compound?
**A.** 314.3 mg/dL

**Q.** What about the Activity (Mus musculus [4]) of the same compound?
**A.** 410.5 mg/dL

**Q.** And the Activity (Mus musculus [5])?
**A.** 332.3 mg/dL

**Q.** What about the Activity (Mus musculus [9]) of the same compound?
**A.** 363.2 mg/dL

**Q.** Which results are given for CCOC(=O)C(C)(C)Oc1ccc(Cl)cc1 [CLOFIBRATE]?
**A.** Activity (Mus musculus [16]): 239.7 mg/dL; Activity (Mus musculus [17]): 318.2 mg/dL; Activity (Mus musculus [18]): 377.5 mg/dL; Activity (Mus musculus [19]): 340.5 mg/dL; Activity (Mus musculus [20]): 373.5 mg/dL; Activity (Mus musculus [21]): 443.3 mg/dL; Activity (Mus musculus [22]): 441.2 mg/dL; Activity (Mus musculus [23]): 295 mg/dL; Activity (Mus musculus [24]): 333.4 mg/dL

**Q.** Which results are given for C/C=C\C(=O)O[C@H]1[C@H](O)[C@]2(COC(C)=O)[C@H](O)C[C@]3(C)C(=CC[C@@H]4[C@@]5(C)CC[C@H](O[C@@H]6O[C@H](C(=O)O)[C@@H](O)[C@H](O[C@@H]7OC[C@H](O)[C@H](O)[C@H]7O[C@@H]7OC[C@@H](O)[C@H](O)[C@H]7O)[C@H]6O[C@@H]6O[C@H](CO)[C@H](O)[C@H](O)[C@H]6O)[C@@](C)(C=O)C5CC[C@]43C)[C@@H]2CC1(C)C (stereo partly drawn) [THEASAPONIN E2]?
**A.** Activity (Mus musculus [1]): 509.4 mg/dL; Activity (Mus musculus [2]): 552.9 mg/dL; Activity (Mus musculus [3]): 396.4 mg/dL; Activity (Mus musculus [4]): 507.5 mg/dL; Activity (Mus musculus [5]): 361.3 mg/dL; Activity (Mus musculus [9]): 507 mg/dL
